From ChEMBL document CHEMBL1127736, “Isozyme-specific glutathione-S-transferase inhibitors: design and synthesis” (J Med Chem, 1994)
Numbered stars: 1 amine (or outer) side, 2 acyl side, 3 side chain; on linkers, the order of the positions; unused ones are H or OH. Square brackets hold non-standard residues; d marks the D form. Peptide text beside a SMILES is read from it. * marks the point of attachment. γGlu = O=C(O)[CH](CCC(=O)[*:2])N[*:1]; Phg = N[CH](C(=O)O)c1ccccc1; Bn = c1ccc(C*)cc1

Key:
[1] = biological target: T1, Glutathione S-transferase A1 (Homo sapiens, UniProt P08263); test: Inhibitory activity was measured on recombinant human Glutathione-S-transferase A1 enzyme
T1 sequence (P08263 whole entry): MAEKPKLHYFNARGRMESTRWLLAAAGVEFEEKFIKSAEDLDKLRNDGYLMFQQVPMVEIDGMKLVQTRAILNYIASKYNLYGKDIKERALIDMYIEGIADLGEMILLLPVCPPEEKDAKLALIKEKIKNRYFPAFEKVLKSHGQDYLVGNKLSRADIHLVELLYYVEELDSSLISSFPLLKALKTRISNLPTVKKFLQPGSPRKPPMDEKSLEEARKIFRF
How it was run: (§1)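 Enzyme inhibition was measured in the reaction of recombinant human GST isozymes (four isozymes tested) with glutathione and 1-chloro-2,4-dinitrobenzene (CDNB) as the electrophilic substrate. Ki values were determined by a previously published method. The error in each measurement is stated as ±30%.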

[2] = biological target: T2, Glutathione S-transferase Mu 1 (Homo sapiens, UniProt P09488); test: Inhibitory activity was measured on recombinant human Glutathione S-transferase Mu 1; how it was run: as §1
T2 sequence (P09488 whole entry): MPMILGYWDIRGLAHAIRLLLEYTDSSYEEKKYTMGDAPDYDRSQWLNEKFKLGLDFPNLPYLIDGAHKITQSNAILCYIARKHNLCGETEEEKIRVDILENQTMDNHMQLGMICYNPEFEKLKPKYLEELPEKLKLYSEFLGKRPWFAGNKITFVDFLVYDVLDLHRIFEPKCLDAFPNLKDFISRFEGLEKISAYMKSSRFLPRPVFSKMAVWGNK

[3] = biological target: T3, Glutathione S-transferase Mu 2 (Homo sapiens, UniProt P28161); test: Inhibitory activity was measured on recombinant human Glutathione S-transferase Mu 2; how it was run: as §1
T3 sequence (P28161 whole entry): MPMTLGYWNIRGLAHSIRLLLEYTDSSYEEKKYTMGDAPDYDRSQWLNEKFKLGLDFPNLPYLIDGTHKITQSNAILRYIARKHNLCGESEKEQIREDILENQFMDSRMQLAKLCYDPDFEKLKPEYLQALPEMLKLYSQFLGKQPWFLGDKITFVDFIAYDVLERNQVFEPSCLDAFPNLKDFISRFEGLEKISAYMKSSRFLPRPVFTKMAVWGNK

[4] = biological target: Glutathione S-transferase P (Homo sapiens, UniProt P09211); test: Inhibitory activity was measured on recombinant human Glutathione S-transferase P; how it was run: as §1
[5] = biological target: T2, Glutathione S-transferase Mu 1; test: Inhibitory activity was measured on recombinant human Glutathione-S-transferase M1a enzyme; how it was run: as §1

Sequence of Glutathione S-transferase P (P09211 whole entry): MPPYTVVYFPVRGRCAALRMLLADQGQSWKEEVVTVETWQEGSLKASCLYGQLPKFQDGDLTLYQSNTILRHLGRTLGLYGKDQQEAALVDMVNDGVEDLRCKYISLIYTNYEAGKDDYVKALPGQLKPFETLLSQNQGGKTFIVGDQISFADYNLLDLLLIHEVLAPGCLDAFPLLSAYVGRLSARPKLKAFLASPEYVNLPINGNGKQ

Ki [1] [µM]	Ki [2] [µM]	Ki [3] [µM]	Ki [4] [µM]	Ki [5] [µM]	Structure (SMILES)
43	11	42	550		CCCCCCSCC(NC(=O)CCC(N)C(=O)O)C(=O)NCCC(=O)O (configuration not stated)
14.7		48.3	0.12	15.1	NC(CCC(=O)NC(CSCc1ccc(Cl)cc1)C(=O)NC(C(=O)O)c1ccccc1)C(=O)O (configuration not stated)
24.3	57.8	184	0.42		NC(CCC(=O)NC(CSCc1ccccc1)C(=O)NC(C(=O)O)c1ccccc1)C(=O)O (configuration not stated) (γGlu-Cys(Bn)-[Phg]-OH; configuration not given here)
0.84	2	36			CCCCCCSCC(NC(=O)CCC(N)C(=O)O)C(=O)NCC(=O)O (configuration not stated)
5.8	41	97	0.85		CCCCCCSCC(NC(=O)CCC(N)C(=O)O)C(=O)NC(C(=O)O)c1ccccc1 (configuration not stated)
360	22	26	710		NC(CCC(=O)NC(CSCc1ccccc1)C(=O)NCCC(=O)O)C(=O)O (configuration not stated)
43	2.1	20	40		Cc1ccc(CSCC(NC(=O)CCC(N)C(=O)O)C(=O)NCCC(=O)O)cc1 (configuration not stated)
